For one test, the system named is HT. Put plainly: Cytotoxicity against human HT cells harboring MYD88 assessed as reduction in cell viability incubated for 72 hrs by CCK-8 assay. Format: functional, cell-based.
The subject of another test is Ramos. Kind of test: Cytotoxicity against human Ramos cells harboring MYD88 assessed as reduction in cell viability incubated for 72 hrs by CCK-8 assay. Format: functional, cell-based.
In the next test the test system is OCI-Ly10. Put plainly: Cytotoxicity against human OCILY10 cells harboring MYD88 L265P mutant assessed as reduction in cell viability incubated for 72 hrs by CCK-8 assay. The following applies: OCI-Ly10, 72 h. In kind it is functional, cell-based. On the technique in general: Tetrazolium assays rely on reduction of a dye to a coloured formazan, in cell work by metabolically active cells.

Test [1] concerns TMD8. Put plainly: Cytotoxicity against human TMD8 cells harboring MYD88 L265P mutant assessed as reduction in cell viability incubated for 72 hrs by CCK-8 assay. In kind it is functional, cell-based. The following applies: TMD8, 72 h.
The target of test [2] is T1, Interleukin-1 receptor-associated kinase 4 (Homo sapiens, UniProt Q9NWZ3).
T1 sequence (Q9NWZ3 whole entry): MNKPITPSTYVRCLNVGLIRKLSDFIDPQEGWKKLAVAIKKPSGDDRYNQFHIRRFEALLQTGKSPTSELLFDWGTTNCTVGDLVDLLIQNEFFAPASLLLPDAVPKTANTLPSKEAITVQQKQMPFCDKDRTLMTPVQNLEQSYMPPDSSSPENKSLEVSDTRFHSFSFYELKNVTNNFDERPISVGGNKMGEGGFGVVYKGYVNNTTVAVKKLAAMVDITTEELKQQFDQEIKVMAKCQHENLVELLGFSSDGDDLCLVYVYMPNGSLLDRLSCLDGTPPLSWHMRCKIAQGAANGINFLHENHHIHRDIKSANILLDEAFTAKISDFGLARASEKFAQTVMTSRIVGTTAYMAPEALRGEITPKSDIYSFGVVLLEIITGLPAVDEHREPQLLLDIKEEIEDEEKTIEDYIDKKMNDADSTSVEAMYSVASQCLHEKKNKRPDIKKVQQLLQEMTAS
Put plainly: Inhibition of recombinant human His-tagged full length IRAK4 expressed in baculovirus expression system using Ser/Thr07 peptide as substrate incubated for 1 hr by Z'lyte assay.

Test [3] deals with Receptor-type tyrosine-protein kinase FLT3 (Homo sapiens) (UniProt P36888). Put plainly: Inhibition of FLT3 (unknown origin) at 0.1 uM incubated for 1 hr by ELISA relative to control. In a few lines: (§1)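 Part of a 20-kinase panel tested at 0.1 μM compound. Kinase inhibition measured by ELISA following previously described protocols.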
Sequence of Receptor-type tyrosine-protein kinase FLT3 (Homo sapiens) (P36888 whole entry): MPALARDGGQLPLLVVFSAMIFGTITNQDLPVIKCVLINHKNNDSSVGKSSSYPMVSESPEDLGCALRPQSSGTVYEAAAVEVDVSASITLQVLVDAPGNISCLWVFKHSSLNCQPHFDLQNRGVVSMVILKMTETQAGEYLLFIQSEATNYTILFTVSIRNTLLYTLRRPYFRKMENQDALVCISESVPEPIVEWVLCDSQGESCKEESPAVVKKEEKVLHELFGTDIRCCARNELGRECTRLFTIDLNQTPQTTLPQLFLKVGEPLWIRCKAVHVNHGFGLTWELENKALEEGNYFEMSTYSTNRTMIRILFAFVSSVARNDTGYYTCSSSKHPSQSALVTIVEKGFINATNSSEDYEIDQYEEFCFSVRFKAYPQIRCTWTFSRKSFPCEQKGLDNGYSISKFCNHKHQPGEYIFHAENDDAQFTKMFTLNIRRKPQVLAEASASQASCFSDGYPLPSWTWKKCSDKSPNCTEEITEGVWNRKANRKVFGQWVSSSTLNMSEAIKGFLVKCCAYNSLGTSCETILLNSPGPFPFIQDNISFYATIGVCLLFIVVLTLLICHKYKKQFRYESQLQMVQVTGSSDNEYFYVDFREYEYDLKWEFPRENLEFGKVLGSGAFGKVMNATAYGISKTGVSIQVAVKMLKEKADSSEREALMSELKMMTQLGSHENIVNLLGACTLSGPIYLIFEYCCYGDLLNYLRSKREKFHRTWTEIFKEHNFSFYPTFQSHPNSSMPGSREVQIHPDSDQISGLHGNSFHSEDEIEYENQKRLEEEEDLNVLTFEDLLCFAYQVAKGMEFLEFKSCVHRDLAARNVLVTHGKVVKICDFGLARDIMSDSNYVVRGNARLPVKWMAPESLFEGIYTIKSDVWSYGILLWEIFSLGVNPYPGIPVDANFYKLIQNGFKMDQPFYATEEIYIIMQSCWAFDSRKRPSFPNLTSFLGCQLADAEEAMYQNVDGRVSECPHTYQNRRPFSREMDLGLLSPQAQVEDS
A general note: ELISA stands for enzyme-linked immunosorbent assay.

For test [4], the target named is T2, Interleukin-1 receptor-associated kinase 4 (Homo sapiens) (UniProt Q9NWZ3).
T2 sequence (whole entry): T1 sequence (Q9NWZ3 whole entry)
Kind of test: Inhibition of IRAK4 in human TMD8 cells assessed as decrease in IKKbeta phosphorylation at 0.3 to 10 uM incubated for 2 hrs by Western blot analysis. In kind it is cell-based. The following applies: dose 0.3-10 µM. In a few lines: (§2)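 OCI-LY10 or TMD8 cells, about 2×10^6 per well, treated with compound or DMSO for 2 h. Cells washed twice with PBS, lysed, then Western blotted for p-IRAK4 (Thr-345/Ser-346), p-IKKβ and p-p65. Bands quantified densitometrically; significance thresholds p<0.05, 0.01, 0.001.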

Test [5] concerns the target T2, Interleukin-1 receptor-associated kinase 4 (Homo sapiens). Put plainly: Inhibition of IRAK4 in human TMD8 cells assessed as decrease in NF-kappaB phosphorylation at 0.3 to 10 uM incubated for 2 hrs by Western blot analysis. In kind it is cell-based. The following applies: dose 0.3-10 µM. In a few lines:
as §2
A general note: In western blotting, separated proteins are transferred to a membrane and probed.

For test [6], the system named is Receptor-type tyrosine-protein kinase FLT3 (Homo sapiens), P36888 [UNDEFINED MUTATION]. Put plainly: Inhibition of FLT3-ITD mutant (unknown origin) at 0.1 uM incubated for 1 hr by ELISA relative to control. An outline of the steps:
as §1

For test [7], the target named is T2, Interleukin-1 receptor-associated kinase 4 (Homo sapiens). Kind of test: Inhibition of IRAK4 in human OCI-LY10 cells assessed as decrease in NF-kappaB phosphorylation at 0.3 to 10 uM incubated for 2 hrs by Western blot analysis. In kind it is cell-based. The following applies: OCILY10, dose 0.3-10 µM. An outline of the steps: as §2
Test [8] deals with TMD8. Kind of test: Cytotoxicity against human TMD8 cells harboring MYD88 L265P mutant assessed as combination index at 0.3 uM in presence of ibrutinib incubated for 72 hrs by CCK-8 assay. Format: functional. An outline of the steps:
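TMD8 cells (RPMI1640, 10% FBS, penicillin–streptomycin, 0.05 mM 2-mercaptoethanol, 37 °C, 5% CO2), seeded at 10000-12000 cells/well, exposed to ibrutinib plus IRAK4 inhibitor at varied concentrations for 72 h. Viability read by CCK-8; combination index computed with CalcuSyn, CI below 1 taken as synergy.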

The target of test [9] is T2, Interleukin-1 receptor-associated kinase 4 (Homo sapiens). Put plainly: Inhibition of IRAK4 in human OCILY10 cells assessed as decrease in IRAK4 Thr345/Ser346 phosphorylation incubated for 2 hrs by Western blot analysis. In kind it is cell-based. Particulars: dose 0.3-10 µM. In a few lines:
as §2

Test [10] shares this target. Kind of test: Inhibition of IRAK4 in human TMD8 cells assessed as decrease in IRAK4 Thr345/Ser346 phosphorylation incubated for 2 hrs by Western blot analysis. In kind it is cell-based. Particulars: dose 0.3-10 µM. In a few lines:
as §2

Test [11] has the same target. Put plainly: Inhibition of IRAK4 in human OCI-LY10 cells assessed as decrease in IKKbeta phosphorylation at 0.3 to 10 uM incubated for 2 hrs by Western blot analysis. In kind it is cell-based. The following applies: OCILY10, dose 0.3-10 µM. In a few lines: as §2
Test [12] concerns the target Mast/stem cell growth factor receptor Kit (Homo sapiens) (UniProt P10721). Put plainly: Inhibition of c-Kit (unknown origin) at 0.1 uM incubated for 1 hr by ELISA relative to control. In a few lines:
as §1

Activity calls are given as the source filed them.

Sequence of Receptor-type tyrosine-protein kinase FLT3 (Homo sapiens), P36888 [UNDEFINED MUTATION] (P36888 whole entry, looked up, change not shown): as the sequence (P36888 whole entry) above
Sequence of Mast/stem cell growth factor receptor Kit (Homo sapiens) (P10721 whole entry): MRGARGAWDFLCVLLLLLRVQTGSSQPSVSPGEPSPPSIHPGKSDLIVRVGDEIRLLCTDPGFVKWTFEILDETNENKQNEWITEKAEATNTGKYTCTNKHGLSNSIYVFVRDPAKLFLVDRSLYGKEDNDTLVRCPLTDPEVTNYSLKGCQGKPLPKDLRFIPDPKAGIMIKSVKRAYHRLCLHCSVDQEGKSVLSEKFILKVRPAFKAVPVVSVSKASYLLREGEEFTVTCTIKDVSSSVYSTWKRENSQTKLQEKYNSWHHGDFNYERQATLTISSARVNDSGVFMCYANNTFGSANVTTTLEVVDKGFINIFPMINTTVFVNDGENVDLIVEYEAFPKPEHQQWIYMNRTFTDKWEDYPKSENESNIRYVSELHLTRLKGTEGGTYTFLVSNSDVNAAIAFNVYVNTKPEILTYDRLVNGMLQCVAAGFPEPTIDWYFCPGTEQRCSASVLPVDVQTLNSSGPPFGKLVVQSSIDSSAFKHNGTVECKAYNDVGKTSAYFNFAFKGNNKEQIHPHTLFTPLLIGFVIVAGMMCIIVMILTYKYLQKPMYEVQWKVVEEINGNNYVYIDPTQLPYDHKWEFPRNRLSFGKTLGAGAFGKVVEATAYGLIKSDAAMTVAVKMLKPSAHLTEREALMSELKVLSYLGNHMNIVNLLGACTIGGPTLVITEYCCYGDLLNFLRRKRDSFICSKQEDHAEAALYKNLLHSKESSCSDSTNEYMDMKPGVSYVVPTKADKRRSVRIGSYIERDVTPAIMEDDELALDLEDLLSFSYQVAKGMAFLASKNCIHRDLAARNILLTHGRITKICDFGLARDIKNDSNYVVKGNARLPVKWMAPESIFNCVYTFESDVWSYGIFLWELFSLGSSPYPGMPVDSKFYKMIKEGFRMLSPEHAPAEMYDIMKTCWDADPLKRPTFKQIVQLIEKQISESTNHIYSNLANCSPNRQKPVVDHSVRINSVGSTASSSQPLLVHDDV

As usually defined, the IC50 is the concentration at which inhibition is half-maximal. With `Cn1cc(NC(=O)c2cnc3ccc(N4CCC[C@@H](N)C4)nn23)c(C(F)F)n1`, the IC50 was 41.7 µM with HT; 44.3 µM in the test on Ramos; 10.7 µM in the test on OCI-Ly10; 17.8 µM in the test on TMD8 [1]; 0.0087 µM in test [2].

Consider `O=C(Nc1cn(C2CCNCC2)nc1C(F)(F)F)c1cnc2ccc(N[C@@H]3CCCNC3)nn12`, for which, in [2], the IC50 came out at 0.0522 µM.

In the case of `Cn1cc(NC(=O)c2cnc3ccc(N[C@@H]4CCCNC4)nn23)c(C(F)(F)F)n1`, the IC50 in the test on HT is over 50 µM; with Ramos it was over 50 µM; in the test with OCI-Ly10 it was 2.8 µM; in the test with TMD8 [1] it was 5.9 µM; in test [2], 0.0235 µM.

For `Cn1cc(NC(=O)c2cnc3ccc(N[C@@H]4CCCCNC4)nn23)c(C(F)F)n1`, the IC50 in the test with HT stood at 35.9 µM; in the test with Ramos, 7.2 µM; with OCI-Ly10, 0.8 µM; with TMD8 [1] it was 1.2 µM; in test [2], 0.009 µM.

Regarding `Cn1cc(NC(=O)c2cnc3ccc(N[C@@H]4CCCNC4)nn23)c(C(N)=O)n1`, the IC50 in test [2] worked out at 0.0125 µM.

As to `Cn1cc(NC(=O)c2cnc3ccc(NCCN)nn23)c(C(F)F)n1`, the IC50 is over 50 µM in the test with HT; over 50 µM in the test on Ramos; 8.8 µM with OCI-Ly10; 17.7 µM with TMD8 [1]; 0.0175 µM in [2].

As for `Cc1nc2ccc(N[C@@H]3CCCNC3)nn2c1C(=O)Nc1cn(C)nc1C(F)F`, the IC50 in [2] is over 1 µM.

For the compound `Cn1cc(NC(=O)c2cnc3ccc(N[C@@H]4CCCNC4)nn23)c(C#N)n1`, the IC50 in the test on HT is over 50 µM; in the test with Ramos it was 28.8 µM; in the test with OCI-Ly10 it was 5.8 µM; in the test with TMD8 [1], 14.8 µM; in test [2], 0.0408 µM.

Take `Cc1nn2ccc(N[C@@H]3CCCNC3)nc2c1C(=O)Nc1cn(C)nc1C(F)F`: the 50% inhibitory concentration (IC50) in test [2] is over 1 µM.

On to `Cn1cc(NC(=O)c2cnc3ccc(N[C@H]4CCCNC4)nn23)c(C(F)F)n1`, for which the IC50 in the test with HT is over 50 µM; with Ramos it was over 50 µM; in the test with OCI-Ly10, 22.3 µM; with TMD8 [1], 22.3 µM; in [2], 0.0362 µM.

For the compound `Cn1cc(NC(=O)c2cnc3ccc(N4CCNCC4)nn23)c(C(F)F)n1`, in test [2], the concentration for half-maximal inhibition (IC50) came out at 0.0655 µM.

As a reminder, the inhibition is the drop in the measured response relative to a control, in per cent. Take `Cn1cc(NC(=O)c2cnc3ccc(N[C@@H]4CCCNC4)nn23)c(C(F)F)n1`: the inhibition in test [3] is over 50%; in test [6], over 50%; in [9] it was “Dose-dependent effect”; in test [10], “Dose-dependent effect”; in [12], over 50%. In addition, the IC50 is 40.1 µM with HT; 11.4 µM in the test on Ramos; 0.7 µM in the test on OCI-Ly10; 1.2 µM in the test with TMD8 [1]; 0.0013 µM in test [2]. The inhibition result in [4], in test [5], in test [7] and in [11] was “Active” each time. The CI with TMD8 [8] is on record as 0.13.

As to `CCn1cc(NC(=O)c2cnc3ccc(N[C@@H]4CCCNC4)nn23)c(C(F)(F)F)n1`, the concentration for half-maximal inhibition (IC50) in the test with HT is over 50 µM; with Ramos it was over 50 µM; in the test on OCI-Ly10, 3.6 µM; in the test on TMD8 [1] it was 6.1 µM; in test [2] it was 0.0323 µM.

With `Cn1cc(NC(=O)c2cnc3ccc(N[C@@H]4CCNC4)nn23)c(C(F)F)n1`, the IC50 with HT is over 50 µM; in the test with Ramos, 45 µM; in the test with OCI-Ly10, 3.6 µM; in the test with TMD8 [1] it was 8.3 µM; in [2] it was 0.0077 µM.

Take `CC(C)n1cc(NC(=O)c2cnc3ccc(N[C@@H]4CCCNC4)nn23)c(C(F)(F)F)n1`: the IC50 in test [2] was 0.077 µM.

Take `Cn1cc(NC(=O)c2cnc3ccc(N4CCC(N)CC4)nn23)c(C(F)F)n1`: in [2], the IC50 was 0.0803 µM.

On to `CN(c1ccc2ncc(C(=O)Nc3cn(C)nc3C(F)F)n2n1)[C@@H]1CCCNC1`, for which the IC50 in [2] was over 1 µM.

Turning to `Cn1cc(NC(=O)c2ncn3ccc(N4CCC[C@@H](N)C4)nc23)c(C(F)F)n1`, the IC50 in the test on HT is over 50 µM; with Ramos, over 50 µM; in the test on OCI-Ly10, over 50 µM; in the test with TMD8 [1], over 50 µM; in test [2] it was over 1 µM.

In the case of `Cn1cc(NC(=O)c2cnc3ccc(N4CC[C@@H](N)C4)nn23)c(C(F)F)n1`, the concentration for half-maximal inhibition (IC50) in test [2] is over 1 µM.

`O=C(Nc1cn(C2CCOCC2)nc1C(F)(F)F)c1cnc2ccc(N[C@@H]3CCCNC3)nn12`: the IC50 in the test on HT was over 50 µM; in the test on Ramos it was over 50 µM; in the test with OCI-Ly10 it was 10.5 µM; with TMD8 [1], 11.1 µM; in test [2] it was 0.0497 µM.

Consider `Cn1cc(NC(=O)c2cnn3ccc(N4CCC[C@@H](N)C4)nc23)c(C(F)F)n1`, for which the IC50 turned out to be 29.2 µM in the test on HT; 19 µM in the test on Ramos; 5.5 µM in the test with OCI-Ly10; 7.3 µM with TMD8 [1]; 0.0093 µM in test [2].

Take `Cc1nn(C)cc1NC(=O)c1cnc2ccc(N[C@@H]3CCCNC3)nn12`: in test [2], the IC50 is over 1 µM.
